Laboratory results reported in ChEMBL document CHEMBL1153607, “Synthesis and anti-tumor activities of some new pyridines and pyrazolo[1,5-a]pyrimidines” (Eur J Med Chem, 2009).
Converted amounts (≈) assume the structure as drawn. The source made the active and inactive calls. No cut-off for these calls is given here.

How the values were obtained:
Assay type in all cases: functional, cell-based
HepG2 = test: Antitumor activity against human HepG2 cells after 48 hrs by SRB assay; conditions: HepG2, 48 h
Summary of the method: (§1)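 Cells seeded at 10⁴/well and left overnight to attach, then exposed to compound for 48 h at 37 °C, 5% CO₂, in triplicate wells per dose. Cells were fixed and stained with sulforhodamine B in acetic acid, washed four times with 1% acetic acid, and bound dye was extracted with tris–EDTA. Absorbance was read on an ELISA reader. IC50 (50% growth inhibition) was taken from the survival curve.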

MCF7 [1] = test: Antitumor activity against human MCF7 cells after 48 hrs by SRB assay; conditions: MCF7, 48 h; summary of the method: as §1
HeLa [2] = test: Antitumor activity against human HeLa cells assessed as decrease in survival fraction at 1 ug/ml by SRB assay
Summary of the method: (§2)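 Monolayers seeded at 10⁴ cells/well were allowed to attach overnight, then treated with compound for 48 h at 37 °C, 5% CO₂, with triplicate wells per dose. Cells were fixed and stained with sulforhodamine B, washed with 1% acetic acid, and dye was solubilised in tris–EDTA before absorbance reading. Surviving fraction was plotted against compound concentration for each cell line.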

MCF7 [3] = test: Antitumor activity against human MCF7 cells assessed as decrease in survival fraction at > 1 ug/ml by SRB assay; summary of the method: as §2
MCF7 [4] = test: Antitumor activity against human MCF7 cells assessed as decrease in survival fraction at > 2.5 ug/ml by SRB assay; summary of the method: as §2
HCT-116 [5] = test: Antitumor activity against human HCT116 cells assessed as decrease in survival fraction at 1 ug/ml by SRB assay; summary of the method: as §2
HeLa [6] = test: Antitumor activity against human HeLa cells after 48 hrs by SRB assay; summary of the method: as §1
MCF7 [7] = test: Antitumor activity against human MCF7 cells assessed as decrease in survival fraction at 1 ug/ml by SRB assay; summary of the method: as §2
HCT-116 [8] = test: Antitumor activity against human HCT116 cells after 48 hrs by SRB assay; conditions: HCT-116, 48 h; summary of the method: as §1

| Compound | IC50 (HepG2) [µg/mL] | IC50 (MCF7 [1]) [µg/mL] | Activity (HeLa [2]) | Activity (MCF7 [3]) | Activity (MCF7 [4]) | Activity (HCT-116 [5]) | IC50 (HeLa [6]) [µg/mL] | Activity (MCF7 [7]) | IC50 (HCT-116 [8]) [µg/mL] |
| --- | --- | --- | --- | --- | --- | --- | --- | --- | --- |
| O=C(Nc1ccc(Cl)cc1)c1c(Nc2ccccc2)nn2ccc(-c3ccc4ccccc4c3)nc12 | 1.88 (≈ 3.84 µM) | 0.74 (≈ 1.51 µM) | Active | Active | Active | Active | 0.4 (≈ 0.816 µM) | Active | 0.54 (≈ 1.1 µM) |
| N#Cc1ccc(-c2ccc3ccccc3c2)[nH]c1=S | 1.01 (≈ 3.85 µM) | 0.34 (≈ 1.3 µM) |  | Active | Active |  | 0.6 (≈ 2.29 µM) | Active | 0.49 (≈ 1.87 µM) |
